Ecoli WT expand: blocks growth of wild type E. coli BW25113. growth inhibition, % at 100 µM. 98,000 compounds, 0.15% hits. AID 710. OD600 absorbance;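 active = growth inhibition above about 50% at one test dose, limit read from the data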;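 also: growth measured after 20 h incubation at 37 °C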
Jurkat viability: cytotoxic compounds reducing Jurkat cell viability. Jurkat E6.1 viability, ATP luminescence, 48 h. AID 463. 56,000 compounds, 1.2% hits. inhibition, % at 4 µM;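 active = inhibition above the mean inhibition of all tested compounds plus 3 SD, cut at about 28% in these data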
H69AR inhibit: blocks growth of human H69AR lung tumor cells | viability, % at 10 µM | 85,000 compounds, 6% hits | H69AR lung tumor viability, ATP luminescence, 72 h; active compounds read low;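 active = viability at or below 40%; inactive = viability above 40%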;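 also: multidrug resistant small cell line overexpressing MRP-1 efflux transporter; 100% = mean luminescence of untreated control wells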
tolC growth inh: growth inhibitors of E. coli BW25113 tolC mutant; 65,000 compounds, 2.2% hits; OD615; growth inhibition, % at 10 µM (by protocol);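 active = growth inhibition at or above a cutoff equal to the mean over every tested compound plus 3 SD, cut at about 60% in these data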;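 also: growth measured after 20 h incubation at 37 °C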
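Test system: tolC-deleted E. coli BW25113 | Medium: LB with kanamycin 50 µg/mL | Compound dosing: Single concentration, 10 µM final per compound | Schedule: 37 °C, 20 h exposure | Measured by: OD at 615 nm | Evaluation: Percent growth inhibition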
HUVEC prolif 384: inhibitors of human endothelial cell proliferation | HUVEC proliferation, CellTiter-Glo luminescence, 72 h; active compounds read low | viability, % at 10 µM (by protocol) | 86,000 compounds, 1.1% hits;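 active = viability at or below 30%; inactive = viability above 30%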;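 also: 100% = median luminescence of DMSO-only cell control wells on each plate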
Lung fibro prol: blocks proliferation of human lung fibroblasts; LL 47 human lung fibroblast viability, ATP luminescence; active compounds read low; viability, % at 10 µM; AID 719; 85,000 compounds, 1.1% hits;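 active = viability at or below 50% in the single dose screen; inactive = viability above 50%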;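 also: compound exposure lasted 72 h before the ATP readout; 100% = median luminescence of untreated cell-only wells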
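Assay system: human lung fibroblast line LL 47, low passage. Input: 1,150 fibroblasts seeded per well. Times: overnight cell rest, 72 h compound treatment at 37 °C. Evaluation: % viability of median cell-only signal. Technique: luminescent ATP detection, CellTiter-Glo. Control set: cell-only wells, no compound.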
Numbers without * were called inactive; nt = not tested or not shown. Compounds with a hit are over-represented: about 6.4% of the library has one in this group of screens.

SMILES	Ecoli WT expand	Jurkat viability	H69AR inhibit	tolC growth inh	HUVEC prolif 384	Lung fibro prol
CCOC(=O)c1c(NC(=O)c2ccco2)n(C2CCCCC2)c2nc3ccccc3nc12	6	nt	36*	nt	96	105
CCCCc1nc(N2CCOCC2)c(C#N)c2c1COC(C)(C)C2	13	nt	nt	13	nt	nt
Cc1cc(C)n(-c2nc(NCCCO)c3c4c(sc3n2)CCCC4)n1	11	14	4.9*	9	17*	79
COc1ccc2c(c1OC)C(=O)N1c3ccccc3C(=O)N(c3ccc(F)cc3)C21 (stereo not drawn)	-4	nt	12*	10	88	93
CCOc1ccc(-c2cc(NC(=O)Cn3ncc4c3-c3ccccc3OC4)on2)cc1OCC	-14	8	30*	12	50	94
CCC(C(=O)NC1CCCC1)N(C(=O)Cn1nnc(-c2ccc(C)o2)n1)c1cnc2ccccc2c1 (stereo not drawn)	-4	-1	5.0*	3	97	86
Cc1cc2nnc(SCC(=O)NCc3cccs3)n2c2ccccc12	13	nt	24*	nt	55	58
CCCC(=O)c1ccc(N2CCCCCC2)c(F)c1	-8	-3	97	68*	104	101
COc1ccc(Nc2ncnc3ccccc23)c(OC)c1	nt	nt	59	nt	79	92
CCn1c(=S)[nH]c2cc(S(=O)(=O)N3CCCCC3)ccc21	-1	nt	nt	nt	nt	nt
O=C(COc1ccc2ccccc2c1Br)N1CCN(c2ccccn2)CC1	-15	0	81	93*	77	104
O=c1c(N2CCCCC2)coc2ccccc12	1	nt	81	-7	103	112
COc1ccc(NS(=O)(=O)Cc2ccccc2Cl)cn1	4	-3	91	-21	85	100
CCSCc1nnc(SCC(=O)c2ccc(OC)cc2)n1C	5	4	79	13	94	101
COc1cc2cc(CN(Cc3nnnn3Cc3ccco3)C3CCCCC3)c(=O)[nH]c2cc1OC	3	2	49	20	84	90
COCCNC(=O)CSc1nc2cc(OC)c(OC)cc2c(=O)n1Cc1ccco1	-7	nt	93	-6	90	96
Cc1cc(Cl)ccc1NC(=O)NC1CCN(S(=O)(=O)c2ccc(F)cc2)CC1	-7	nt	39*	nt	94	96
CCN(CC)CCCNc1nc2cc(OC)c(OC)cc2c2nc(-c3ccccc3)nn12	3	nt	6.5*	nt	26*	1.8*
CN(C)CCNC(=O)Nc1ccc(Cl)c(Cl)c1	26	nt	nt	nt	nt	nt
CCOC(=O)c1ccccc1NC(=O)CN(c1ccccc1C)S(C)(=O)=O	-1	nt	64	nt	96	99
COc1ccc(C)cc1NC(=O)C(=O)NNC(=O)c1ccco1	1	nt	nt	nt	nt	nt
CCOC(=O)CSc1nc2ccccc2c(=O)n1CC	6	-5	90	7	100	99
Cn1c(O)c(C2=c3ccccc3=NC2=O)sc1=Nc1ccc(Cl)cc1	nt	nt	40*	nt	68	76
C=CCNC(=O)/C(=C\c1ccc([N+](=O)[O-])cc1)NC(C)=O	5	nt	nt	nt	nt	nt
CCC(C)Nc1c2c(nc3c(-c4ccccc4)c(C)nn13)CCC2 (stereo not drawn)	0	nt	30*	nt	94	97
SMILES	Ecoli WT expand	Jurkat viability	H69AR inhibit	tolC growth inh	HUVEC prolif 384	Lung fibro prol
C/C(=N\NC(=O)c1cccc(F)c1)c1ccc(Br)s1	-5	nt	nt	nt	nt	nt
CC(=O)Nc1nc2c(F)cccc2s1	nt	-2	94	-6	90	90
O=C(c1ccccc1)C(CCC(CN1CCOCC1)C(=O)c1ccccc1)CN1CCOCC1 (stereo not drawn)	8	nt	1.3*	13	36	50*
CCN1CCN(c2ncnc3c2cnn3-c2ccccc2)CC1	3	5	88	-3	98	103
COc1ccc(-c2cc(-c3ccccc3O)[nH]n2)cc1	17	nt	13*	nt	71	77
Cn1c(N)c(C(=O)CCl)c(=O)n(C)c1=O	0	nt	3.0*	nt	89	76
O=c1[nH]c(N2CCN(c3ccccc3)CC2)nc2c1CCC2	-7	4	96	-3	85	100
Cc1ccc(-c2nc3cccnc3o2)cc1NC(=O)COc1ccc(Cl)cc1C	-2	3	6.9*	10	33	63
O=C1c2oc3ccc(F)cc3c(=O)c2C(c2ccccc2)N1CC1CCCO1 (stereo not drawn)	-9	2	60	-4	99	93
Cc1ccc(CNC(=O)c2ccc(Cl)cc2[N+](=O)[O-])cc1	-4	nt	nt	nt	nt	nt
N#CC1=C(N)NC(SCc2ccc(F)cc2)=C(C#N)C12CCCCC2	16	nt	10*	4	36	54
CC(=O)Nc1ccc(NC(=O)CSc2nnc(-c3ccco3)n2Cc2ccco2)cc1	3	nt	11*	nt	92	94
Cc1c(NC(=O)c2cc3nc(-c4ccc(Cl)cc4)cc(C(F)(F)F)n3n2)c(=O)n(-c2ccccc2)n1C	nt	nt	18*	nt	94	112
CCCCNC(=O)CS(=O)Cc1nc(-c2ccc(C)cc2)oc1C (stereo not drawn)	-4	-16	96	-6	97	96
COc1cccc(N2CCN(C(=O)c3ccc(N4C(=O)NC5CC4(C)Oc4ccccc45)cc3)CC2)c1 (stereo not drawn)	7	2	91	-1	89	91
CCC(C(=O)Nc1nnc(-c2ccco2)s1)c1ccccc1 (stereo not drawn)	0	4	87	-2	69	101
O=c1c2c(nc3n1CCCCC3)-c1ccccc1CC21CCCC1	-6	-4	86	91*	83	101
CCCCn1c(/N=C/c2cc(OC)ccc2O)nc2ccccc21	24	-2	48	24	98	99
Cn1c(=N)n(CC(O)c2cccc3ccccc23)c2ccccc21 (stereo not drawn)	9	7	26*	15	88	84
CCc1nc(N2CCCC(C)C2)c2oc3ccccc3c2n1 (stereo not drawn)	10	-3	47	100*	73	90
COc1ccc(C(=O)n2c(SC)nc3cc4c(cc32)OCCO4)cc1	-5	nt	nt	nt	nt	nt
Cc1ccccc1N1C(=O)c2ccccc2N2C(=O)c3ccccc3C12 (stereo not drawn)	-3	nt	58	nt	85	80
CCCCNc1cc(C)nc(NCc2ccccc2)n1	59*	34*	9.9*	77*	4.4*	53
CC1=C(C(=O)OC2CCCCCCC2)C(c2cc3c(cc2Br)OCO3)CC(=O)N1 (stereo not drawn)	2	nt	5.8*	nt	5.0*	91
CCOc1ccc(-n2c(SCC(=O)Nc3cc(C)on3)nnc2-c2c[nH]c3ccccc23)cc1	1	nt	27*	nt	59	90
C/C(Cl)=C\Cn1c(N2CCCC2)nc2c1c(=O)[nH]c(=O)n2C	22	3	70	-3	96	92
C#CCSc1nnc(-c2ccc(OC)cc2)o1	6	nt	19*	nt	94	64
COc1cccc(-c2nc(CS(=O)(=O)CC(=O)N3CCc4ccccc43)c(C)o2)c1	-6	nt	72	nt	104	98
CCOc1ccc(CCNC(=O)C2CCN(c3nnc(-n4cccc4)s3)CC2)cc1OCC	-1	-2	40*	-2	98	105
CC(C)(C)OC(=O)N1CCN(c2ccc(NC(=O)c3cc4ccccc4oc3=O)cc2)CC1	nt	nt	nt	-11	nt	nt
